Assay results from ChEMBL document CHEMBL1221305, “Synthesis and evaluation of oryzalin analogs against Toxoplasma gondii” (Bioorg Med Chem Lett, 2010).
Calls of active or inactive are those of the source. No cut-off for these calls is given here.

How the values were obtained:
Toxoplasma gondii [1] = test: Antimicrobial activity against Toxoplasma gondii infected in HFF after 8 days by plaque assay; assay type: functional, organism-based; conditions: 192 h
Toxoplasma gondii RH [2] = test: Inhibition of tubulin in Toxoplasma gondii RH infected in HFF assessed as microtubules disruption at 10 to 25 uM after 28 hrs by immunofluorescence assay
How it was run: (§1)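 Human fibroblast (HFF) cultures infected with intracellular T. gondii were exposed to compound in DMSO, with DMSO-only controls. They were fixed 28 h after infection for immunofluorescence. Parasite subpellicular microtubules were stained green, with host microtubules or parasite surface antigen P30/SAG1 in red and DNA in blue. Matched phase-contrast images were taken, and parasites per vacuole were scored.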

Toxoplasma gondii [3] = test: Antimicrobial activity against Toxoplasma gondii RH infected in HFF assessed as inhibition of parasite replication at 10 to 25 uM after 28 hrs by immunofluorescence assay; assay type: functional, organism-based; how it was run: as §1
Toxoplasma gondii [4] = test: Antimicrobial activity against Toxoplasma gondii RH infected in HFF assessed as inhibition of parasite growth at 10 to 25 uM after 28 hrs by immunofluorescence assay; assay type: functional, organism-based; how it was run: as §1
HFF [5] = test: Cytotoxicity against HFF assessed as cell vacuolation at 30 uM after 17 hrs by MTS assay; assay type: cell-based; conditions: human
Toxoplasma gondii RH [6] = test: Inhibition of tubulin in Toxoplasma gondii RH infected in HFF assessed as microtubules disruption at 0.5 uM after 28 hrs by immunofluorescence assay
How it was run: (§2)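 Human foreskin fibroblast (HFF) cultures infected with intracellular Toxoplasma were treated for 28 h with 0.5 µM compound in DMSO, with DMSO vehicle as control. Read-out was immunofluorescence: host cell microtubules in red, parasite subpellicular microtubules/tubulin in green, and host and parasite DNA in blue. Microtubules were scored as filamentous linear arrays or as diffuse staining, with matched phase-contrast images.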

Tubulin (Homo sapiens) = Tubulin (Homo sapiens) (UniProt P68371+Q9H4B7+P0DPH7+P68366+Q13509+Q71U36+P04350+Q3ZCM7+P07437+P68363+Q9BQE3+Q6PEY2+Q13885+Q9BVA1+Q9BUF5); test: Inhibition of tubulin in HFF assessed as microtubules disruption at 0.5 uM after 28 hrs by immunofluorescence assay; how it was run: as §2
Toxoplasma gondii [7] = test: Antimicrobial activity against Toxoplasma gondii RH infected in HFF assessed as inhibition of parasite replication at 0.5 uM after 28 hrs by immunofluorescence assay; assay type: functional, organism-based
HFF [8] = test: Cytotoxicity against HFF assessed as reduction of cell viability at 0.5 uM after 17 hrs by MTS assay; assay type: cell-based; conditions: human
How it was run: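 Host HFF cells were treated for 17 h with compound at 0.5 µM or 30 µM. Viable cells were quantified by tetrazolium dye (MTS, CellTiter reagent) assay.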

HFF [9] = test: Cytotoxicity against HFF assessed as assessed as reduction of cell viability at 30 uM after 17 hrs by MTS assay; assay type: cell-based; conditions: human

Structure (SMILES): CCCN(CCC)c1c(C#N)cc(S(N)(=O)=O)cc1C#N
- IC50 (Toxoplasma gondii [1]): 4800 nM

Structure (SMILES): NS(=O)(=O)c1cc([N+](=O)[O-])c(N(CC2CCCCC2)CC2CCCCC2)c([N+](=O)[O-])c1
- inhibition (Toxoplasma gondii RH [2]): inactive
- inhibition (Toxoplasma gondii [3]): Active
- inhibition (Toxoplasma gondii [4]): Active

Structure (SMILES): CCCN(CCC)c1c([N+](=O)[O-])cc([N+](=O)[O-])cc1C(F)(F)F
- IC50 (Toxoplasma gondii [1]): 7800 nM

Structure (SMILES): CC(C)CN(CC(C)C)c1c([N+](=O)[O-])cc(S(N)(=O)=O)cc1[N+](=O)[O-]
- IC50 (Toxoplasma gondii [1]): 350 nM

Structure (SMILES): NS(=O)(=O)c1cc([N+](=O)[O-])c(N(CCCCl)Cc2ccccc2)c([N+](=O)[O-])c1
- IC50 (Toxoplasma gondii [1]): 2600 nM

Structure (SMILES): CCCCN(CCCC)c1c([N+](=O)[O-])cc(S(N)(=O)=O)cc1[N+](=O)[O-]
- IC50 (Toxoplasma gondii [1]): 1100 nM

Structure (SMILES): CCCN(CCC)c1c([N+](=O)[O-])cc(S(N)(=O)=O)cc1[N+](=O)[O-] [ORYZALIN]
- IC50 (Toxoplasma gondii [1]): 250 nM

Structure (SMILES): CCCCN(CCCC)c1c([N+](=O)[O-])cc(C(F)(F)F)c(N)c1[N+](=O)[O-]
- IC50 (Toxoplasma gondii [1]): 510 nM

Structure (SMILES): CCCN(CCC)c1c([N+](=O)[O-])cc(S(=O)(=O)Nc2ccccc2)cc1[N+](=O)[O-]
- IC50 (Toxoplasma gondii [1]): 6700 nM

Structure (SMILES): CCCN(CCC)c1c([N+](=O)[O-])cc(C(F)(F)F)cc1[N+](=O)[O-] [TRIFLURALIN]
- IC50 (Toxoplasma gondii [1]): 650 nM

Structure (SMILES): CCCN(CCC)c1c([N+](=O)[O-])cc(S(=O)(=O)N(C)C)cc1[N+](=O)[O-]
- IC50 (Toxoplasma gondii [1]): 3400 nM

Structure (SMILES): CCCN(CCC)c1c([N+](=O)[O-])cc(S(=O)(=O)Nc2ccc(O)cc2)cc1[N+](=O)[O-]
- IC50 (Toxoplasma gondii [1]): 2600 nM

Structure (SMILES): Cc1ccc(CN(Cc2ccc(C)cc2)c2c([N+](=O)[O-])cc(S(N)(=O)=O)cc2[N+](=O)[O-])cc1
- inhibition (Toxoplasma gondii RH [2]): inactive
- Activity (HFF [5]): Toxic
- inhibition (Toxoplasma gondii [3]): Active
- inhibition (Toxoplasma gondii [4]): Active

Structure (SMILES): CCN(CC)c1c([N+](=O)[O-])cc(C(F)(F)F)c(N)c1[N+](=O)[O-] [DINITRAMINE]
- IC50 (Toxoplasma gondii [1]): 70 nM

Structure (SMILES): NS(=O)(=O)c1cc([N+](=O)[O-])c(N(Cc2ccccc2)Cc2ccccc2)c([N+](=O)[O-])c1
- inhibition (Toxoplasma gondii RH [2]): inactive
- inhibition (Toxoplasma gondii [3]): Active
- inhibition (Toxoplasma gondii [4]): Active

Structure (SMILES): CCCN(CCC)c1c([N+](=O)[O-])cc(C(F)(F)F)c(N)c1[N+](=O)[O-]
- IC50 (Toxoplasma gondii [1]): 36 nM
- inhibition (Toxoplasma gondii RH [6]): Active
- Activity (Tubulin (Homo sapiens)): Non-toxic
- inhibition (Toxoplasma gondii [7]): Active
- Activity (HFF [8]): Non-toxic

Structure (SMILES): CCCN(CCC)c1c([N+](=O)[O-])cc(S(=O)(=O)NCCO)cc1[N+](=O)[O-]
- IC50 (Toxoplasma gondii [1]): 26000 nM

Structure (SMILES): NS(=O)(=O)c1cc([N+](=O)[O-])c(N(Cc2ccccc2)CC2CC2)c([N+](=O)[O-])c1
- IC50 (Toxoplasma gondii [1]): 2100 nM

Structure (SMILES): NS(=O)(=O)c1cc([N+](=O)[O-])c(N(CCc2ccccc2)CCc2ccccc2)c([N+](=O)[O-])c1
- inhibition (Toxoplasma gondii RH [2]): inactive
- Activity (HFF [5]): Toxic
- inhibition (Toxoplasma gondii [3]): Active
- Activity (HFF [9]): Toxic
- inhibition (Toxoplasma gondii [4]): Active

Structure (SMILES): NS(=O)(=O)c1cc([N+](=O)[O-])c(N(CCCl)Cc2ccccc2)c([N+](=O)[O-])c1
- IC50 (Toxoplasma gondii [1]): 850 nM
